Laboratory results taken from ChEMBL document CHEMBL1126160, “Synthesis and structure-activity relationships of 7-diazabicycloalkylquinolones, including danofloxacin, a new quinolone antibacterial agent for veterinary medicine” (J Med Chem, 1992).
In brackets after ≈: the same amount, converted by molar mass.

Columns and labels:
[1] = system: Actinobacillus pleuropneumoniae; test: In vitro antibacterial activity against anaerobically grown Actinobacillus pleuropneumoniae ([…]); format: functional
Procedure, shortened: (§1)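 Agar dilution MICs. Anaerobic strains were tested on tryptose agar with 5% bovine blood and incubated 48 h at 39 °C in an anaerobe chamber under N2/CO2/H2 (80:10:10).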

Trueperella pyogenes = test: In vitro antibacterial activity against anaerobically grown Actinomyces pyogenes (14D002); format: functional; procedure, shortened: as §1
Phocaeicola vulgatus = test: In vitro antibacterial activity against anaerobically grown Bacteroides vulgatus (78D029); format: functional; procedure, shortened: as §1
[2] = system: Bordetella bronchiseptica; test: In vitro antibacterial activity against aerobically grown Bordetella bronchiseptica (73A009); format: functional
Procedure, shortened: (§2)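 Agar dilution MICs. Aerobic strains were tested on brain heart infusion agar and incubated aerobically at 37 °C for 18–20 h.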

Escherichia coli [3] = test: In vivo protective dose was evaluated against Escherichia coli (51A266) in mouse(sc); format: functional; conditions: read-out: PD50
Procedure, shortened: (§3)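 Female CF-1 mice (15 g), groups of 10, challenged ip with 0.5 mL bacterial suspension (P. multocida 59A006 or E. coli 51A266 at 3.0 × 10^8 cfu/mL; S. choleraesuis 58B010 at 8.5 × 10^2 cfu/mL). Drug given sc or po at 30 min, 4 h and 24 h after challenge; survival recorded at 96 h; PD50 by probit analysis.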

Escherichia coli [4] = test: In vitro antibacterial activity against aerobically grown Escherichia coli (51A538); format: functional; procedure, shortened: as §2
Escherichia coli [5] = test: Escherichia coli DNA cleavage endpoint value which is the minimum amount required (in micro g/mL) to induce detectable cleavage of supercoiled pBR322 substrate to linear form (gyrase); format: functional; conditions: read-out: MIC
Procedure, shortened: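 DNA gyrase A and B subunits were purified from E. coli overproducers. About 2 units of holoenzyme were incubated with pBR322 in Tris-HCl pH 7.5 containing MgCl2, spermidine, DTT, 0.2 mM ATP, BSA and tRNA. Drug was added as 2-fold serial dilutions, and reactions ran for 60 min at 25 °C. Reactions were stopped with SDS and proteinase K, then run on agarose and stained with ethidium. The endpoint was the lowest concentration giving detectable linear DNA.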

[6] = In vitro antibacterial activity against Aerobically grown Pasteurella haemolytica (59B018); format: functional; conditions: Mannheimia haemolytica; procedure, shortened: as §2
Pasteurella multocida [7] = test: In vitro antibacterial activity against aerobically grown Pasteurella multocida (59A006); format: functional; procedure, shortened: as §2
Pasteurella multocida [8] = test: In vivo protective dose was evaluated against Pasteurella multocida (59A006) in mouse(sc); format: functional; conditions: read-out: PD50; procedure, shortened: as §3
Salmonella enterica [9] = test: In vitro antibacterial activity against aerobically grown Salmonella choleraesuis (58B015); format: functional
Staphylococcus aureus = test: In vitro antibacterial activity against aerobically grown Staphylococcus aureus (54B004); format: functional; procedure, shortened: as §2
[10] = In vitro evaluation for antibacterial activity against anaerobically grown Treponema hyodysenteriae (94A007); format: functional; conditions: Brachyspira hyodysenteriae
Clostridium perfringens = test: microbe, parasite or virus in culture; format: functional
Pasteurella multocida [11] = test: In vitro antibacterial activity against Aerobically grown Pasteurella multocida (59A006); format: functional; procedure, shortened: as §2
Salmonella enterica [12] = test: In vitro antibacterial activity against Aerobically grown Salmonella choleraesuis (58B015); format: functional
[13] = system: Actinobacillus pleuropneumoniae; test: Compound was evaluated for minimum effective dose against Actinobacillus pleuropneumonia peroral dose administration; format: functional; conditions: po, read-out: MED
Procedure, shortened: (§4)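 Calf and swine respiratory disease models. Calves received acetic acid intratracheally on the day before and on day 0, then an endotracheal challenge with P. haemolytica B280PA, about 5 × 10^8 cfu/mL. They were dosed im with a 2.5% or 5% solution in sterile water on days 0 and 1 (SID × 2). Pigs weighing 8.5–12.5 kg were challenged intranasally with A. pleuropneumoniae B316HM, 10^9 cfu/mL. They were dosed once within 1 h, either im (1% or 2.5% solution) or by gavage (0.5% solution). MED was the lowest dose giving significant reduction of lung pathology.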

Mannheimia haemolytica [14] = test: Compound was evaluated for minimum against Pasteurella haemolytica intramuscular dose administration; format: functional; conditions: im, read-out: MED; procedure, shortened: as §4
Pasteurella multocida [15] = test: In vivo protective dose was evaluated Pasteurella multocida (59A006) in mouse(po); format: functional; conditions: read-out: PD50; procedure, shortened: as §3
Pasteurella multocida [16] = test: In vivo protective dose was evaluated Pasteurella multocida (59A006) in mouse(sc); format: functional; conditions: read-out: PD50; procedure, shortened: as §3
[17] = system: Actinobacillus pleuropneumoniae; test: Compound was evaluated for minimum against Actinobacillus pleuropneumoniae intramuscular dose administration; conditions: im, read-out: MED
[18] = system: Actinobacillus pleuropneumoniae; test: Compound was evaluated for minimum effective dose against Actinobacillus pleuropneumonia, peroral dose administration; format: functional; conditions: po, read-out: MED
Procedure, shortened: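 Cross-bred swine, 8.5–12.5 kg; intranasal challenge with A. pleuropneumoniae strain B316HM, grown overnight on enriched BHI agar at 37 °C in 5–10% CO2 and standardized by OD to 10^9 cfu/mL, three 1-mL increments per nostril. Single treatment (SID × 1): im 1% or 2.5% solution in sterile water into ham within 1 h of challenge, or oral gavage of 0.5% solution in sterile water.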

[19] = compound was evaluated for aqueous solubility at pH 7.2; format: physicochemical; conditions: buffer
Procedure, shortened: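 Excess solid (~5 mg) shaken in 3 mL 0.05 M phosphate buffer pH 7.2 at 23 ± 1 °C in duplicate vials up to 3 days, pH readjusted to 7.2 after each sampling; filtered (0.45 nylon) samples analysed by HPLC.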

Escherichia coli [20] = test: In vivo protective dose was evaluated against Escherichia coli (51A266) in mouse(po); format: functional; conditions: read-out: PD50; procedure, shortened: as §3
Mannheimia haemolytica [21] = test: Compound was evaluated for minimum effective dose against Pasteurella haemolytica, intramuscular dose administration; format: functional; conditions: im, read-out: MED
Procedure, shortened: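 Calves acid-treated intratracheally with 0.6 mL 8% acetic acid at 24 h and 4 h before endotracheal challenge with 50 mL P. haemolytica B280PA (~5 × 10^8 cfu/mL). im dosing of 2.5% or 5% solution in sterile water, day 0 and day 1 (SID × 2). Clinical signs and temperature recorded days 0–5; lungs scored and cultured. MED = lowest dose giving significant (65%) reduction of lung pathology.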

Pasteurella multocida [22] = test: In vivo protective dose was evaluated against Pasteurella multocida (59A006) in mouse(po); format: functional; conditions: read-out: PD50; procedure, shortened: as §3
[23] = system: Actinobacillus pleuropneumoniae; test: Compound was evaluated for minimum effective dose against Actinobacillus pleuropneumonia, intramuscular dose administration; conditions: im, read-out: MED
[24] = Compound was evaluated for aqueous solubility at pH 7.2; conditions: buffer

SMILES | MIC [1] | MIC (Trueperella pyogenes) | MIC (Phocaeicola vulgatus) | MIC [2] | ED50 (Escherichia coli [3]) | MIC (Escherichia coli [4]) | minimum concentration inducing gyrase-mediated DNA cleavage (Escherichia coli [5]) | MIC [6] | MIC (Pasteurella multocida [7]) | ED50 (Pasteurella multocida [8]) | MIC (Salmonella enterica [9]) | MIC (Staphylococcus aureus) | MIC [10] | MIC (Clostridium perfringens) | further results
O=C(O)c1cn(C2CC2)c2cc(N3CCN4CCCC3C4)c(F)cc2c1=O (centres undefined) | 0.02 µg/mL (≈ 0.0538 µM) | 3.13 µg/mL (≈ 8.43 µM) | 0.78 µg/mL (≈ 2.1 µM) | 0.78 µg/mL (≈ 2.1 µM) | 0.31 mg/kg | 0.05 µg/mL (≈ 0.135 µM) | 0.78 µg/mL | 0.02 µg/mL (≈ 0.0538 µM) | 0.002 µg/mL (≈ 0.00538 µM) | 0.15 mg/kg | 0.05 µg/mL (≈ 0.135 µM) | 0.1 µg/mL (≈ 0.269 µM) | 0.2 µg/mL (≈ 0.538 µM) | 0.2 µg/mL (≈ 0.538 µM) | 
CN1C[C@@H]2C[C@H]1CN2c1cc2c(cc1F)c(=O)c(C(=O)O)cn2-c1ccc(F)cc1 | 0.1 µg/mL (≈ 0.243 µM) | 3.13 µg/mL (≈ 7.61 µM) | 1.56 µg/mL (≈ 3.79 µM) | 1.56 µg/mL (≈ 3.79 µM) | 0.94 mg/kg | 0.2 µg/mL (≈ 0.486 µM) | 1.56 µg/mL | 0.1 µg/mL (≈ 0.243 µM) | 0.02 µg/mL (≈ 0.0486 µM) | 0.29 mg/kg | 0.2 µg/mL (≈ 0.486 µM) | 0.2 µg/mL (≈ 0.486 µM) | 0.78 µg/mL (≈ 1.9 µM) | 0.1 µg/mL (≈ 0.243 µM) | 
CCn1cc(C(=O)O)c(=O)c2cc(F)c(N3C[C@@H]4C[C@H]3CN4C)cc21 | 0.78 µg/mL (≈ 2.26 µM) | > 3.13 µg/mL | > 3.13 µg/mL | 1.56 µg/mL (≈ 4.52 µM) | 1.45 mg/kg | 0.2 µg/mL (≈ 0.579 µM) | 3.12 µg/mL | 0.39 µg/mL (≈ 1.13 µM) |  | 1.35 mg/kg |  | 0.39 µg/mL (≈ 1.13 µM) | 1.56 µg/mL (≈ 4.52 µM) | 0.2 µg/mL (≈ 0.579 µM) | MIC (Pasteurella multocida [11]): 0.1 µg/mL (≈ 0.29 µM); MIC (Salmonella enterica [12]): 0.39 µg/mL (≈ 1.13 µM)
C=Cn1cc(C(=O)O)c(=O)c2cc(F)c(N3C[C@H]4CC[C@@H](C3)N4C)cc21 | 0.2 µg/mL (≈ 0.56 µM) | 3.13 µg/mL (≈ 8.76 µM) | 6.25 µg/mL (≈ 17.5 µM) | 12.5 µg/mL (≈ 35 µM) |  | 0.78 µg/mL (≈ 2.18 µM) | 0.39 µg/mL | 0.39 µg/mL (≈ 1.09 µM) | 0.1 µg/mL (≈ 0.28 µM) |  | 0.78 µg/mL (≈ 2.18 µM) | 0.2 µg/mL (≈ 0.56 µM) | 1.56 µg/mL (≈ 4.37 µM) | 0.78 µg/mL (≈ 2.18 µM) | 
CCn1cc(C(=O)O)c(=O)c2cc(F)c(N3C[C@H]4CC[C@@H](C3)N4C)cc21 | 0.78 µg/mL (≈ 2.17 µM) | > 3.13 µg/mL | > 3.13 µg/mL | > 1.56 µg/mL | 2.23 mg/kg | 0.78 µg/mL (≈ 2.17 µM) | 3.12 µg/mL | 0.39 µg/mL (≈ 1.09 µM) | 0.2 µg/mL (≈ 0.556 µM) |  | 0.78 µg/mL (≈ 2.17 µM) | 0.2 µg/mL (≈ 0.556 µM) | 3.13 µg/mL (≈ 8.71 µM) | 0.39 µg/mL (≈ 1.09 µM) | minimal effective dose [13]: 5 mg/kg; minimal effective dose (Mannheimia haemolytica [14]): 1.2 mg/kg; ED50 (Pasteurella multocida [15]): 2.21 mg/kg; ED50 (Pasteurella multocida [16]): 1.31 mg/kg; minimal effective dose [17]: 0.6 mg/kg
CCn1cc(C(=O)O)c(=O)c2cc(F)c(N3CCN4CCC3CC4)cc21 [BINFLOXACIN] | 0.05 µg/mL (≈ 0.139 µM) | 3.13 µg/mL (≈ 8.71 µM) | > 3.13 µg/mL | 1.56 µg/mL (≈ 4.34 µM) | 1.1 mg/kg | 0.2 µg/mL (≈ 0.556 µM) | 1.56 µg/mL | 0.1 µg/mL (≈ 0.278 µM) | 0.05 µg/mL (≈ 0.139 µM) | 0.63 mg/kg | 0.2 µg/mL (≈ 0.556 µM) | 0.39 µg/mL (≈ 1.09 µM) | 1.56 µg/mL (≈ 4.34 µM) | 0.1 µg/mL (≈ 0.278 µM) | minimal effective dose [18]: 2.5 mg/kg; solubility [19]: 49 µg/mL (≈ 136 µM); ED50 (Escherichia coli [20]): 10.2 mg/kg; minimal effective dose (Mannheimia haemolytica [21]): 0.3 mg/kg; ED50 (Pasteurella multocida [22]): 1.9 mg/kg; minimal effective dose [23]: 0.3 mg/kg
CCn1cc(C(=O)O)c(=O)c2cc(F)c(N3CCNCC3)cc21 [NORFLOXACIN] | < 0.05 µg/mL | 12.5 µg/mL (≈ 39.1 µM) | 25 µg/mL (≈ 78.3 µM) | 6.25 µg/mL (≈ 19.6 µM) | 0.46 mg/kg | 0.1 µg/mL (≈ 0.313 µM) | 0.78 µg/mL | 0.05 µg/mL (≈ 0.157 µM) | 0.05 µg/mL (≈ 0.157 µM) | 5.54 mg/kg | 0.1 µg/mL (≈ 0.313 µM) | 3.13 µg/mL (≈ 9.8 µM) | 6.25 µg/mL (≈ 19.6 µM) | 0.39 µg/mL (≈ 1.22 µM) | solubility [24]: 350 µg/mL (≈ 1100 µM); ED50 (Escherichia coli [20]): 8.84 mg/kg; ED50 (Pasteurella multocida [22]): 0.63 mg/kg
